Columns and labels:
SF-539 = experiment: Antiproliferative activity was determined for 50% growth inhibition against human CNS SF-539 cell line; format: functional
Method in brief: (§1)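 Human cancer cell lines from the roughly 55-line panel. GI50 is the concentration giving 50% growth inhibition. The test range was 10^-4 to 10^-8 M. Values outside the range were set to the minimum (10^-8 M) or the maximum (10^-4 M).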

DU-145 [1] = experiment: Antiproliferative activity was determined for 50% growth inhibition against human Prostate c; format: functional; conditions: DU-145, Prostate gland; method in brief: as §1
HOP-62 = experiment: Antiproliferative activity was determined for 50% growth inhibition against human lung HOP-62 cell line; format: functional; conditions: Homo sapiens, HOP-62; method in brief: as §1
HCT-116 = experiment: Antiproliferative activity was determined for 50% growth inhibition against human colon HCT116 cell line; format: functional; conditions: Homo sapiens, HCT-116; method in brief: as §1
MDA-MB-435 = experiment: Antiproliferative activity was determined for 50% growth inhibition against human breast MDA-MB-435 cell line; format: functional; conditions: Homo sapiens, MDA-MB-435; method in brief: as §1
OVCAR-3 = experiment: Antiproliferative activity was determined for 50% growth inhibition against human ovarian OVCAR-3 cell line; format: functional; method in brief: as §1
SN12C = experiment: Antiproliferative activity was determined for 50% growth inhibition against human renal SN12C cell line; format: functional; conditions: Homo sapiens, SN12C; method in brief: as §1
UACC-62 = experiment: Antiproliferative activity was determined for 50% growth inhibition against human melanoma UACC-62 cell line; format: functional; conditions: Homo sapiens, UACC-62; method in brief: as §1
[2] = test system: Panel (Carcinoma cell lines); experiment: Mean graph midpoint for growth inhibition of all human cancer cell lines; format: functional; set-up: unit: µM
Method in brief: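 Mean graph midpoint across all cell lines successfully tested in the roughly 55-line human cancer panel. Each line's GI50 is the 50% growth-inhibition concentration, tested over 10^-4 to 10^-8 M. Out-of-range values were set to 10^-8 M or 10^-4 M before averaging.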

DU-145 [3] = experiment: Antiproliferative activity was determined for 50% growth inhibition against human Prostate DU-145 cell line; format: functional; conditions: Homo sapiens, DU-145; method in brief: as §1
[4] = molecular target: T1, DNA topoisomerase 1 (Homo sapiens) (UniProt P11387); experiment: Inhibitory activity of compound against human recombinant DNA topoisomerase I mediated DNA cleavage; Weak activity
T1 sequence (whole entry): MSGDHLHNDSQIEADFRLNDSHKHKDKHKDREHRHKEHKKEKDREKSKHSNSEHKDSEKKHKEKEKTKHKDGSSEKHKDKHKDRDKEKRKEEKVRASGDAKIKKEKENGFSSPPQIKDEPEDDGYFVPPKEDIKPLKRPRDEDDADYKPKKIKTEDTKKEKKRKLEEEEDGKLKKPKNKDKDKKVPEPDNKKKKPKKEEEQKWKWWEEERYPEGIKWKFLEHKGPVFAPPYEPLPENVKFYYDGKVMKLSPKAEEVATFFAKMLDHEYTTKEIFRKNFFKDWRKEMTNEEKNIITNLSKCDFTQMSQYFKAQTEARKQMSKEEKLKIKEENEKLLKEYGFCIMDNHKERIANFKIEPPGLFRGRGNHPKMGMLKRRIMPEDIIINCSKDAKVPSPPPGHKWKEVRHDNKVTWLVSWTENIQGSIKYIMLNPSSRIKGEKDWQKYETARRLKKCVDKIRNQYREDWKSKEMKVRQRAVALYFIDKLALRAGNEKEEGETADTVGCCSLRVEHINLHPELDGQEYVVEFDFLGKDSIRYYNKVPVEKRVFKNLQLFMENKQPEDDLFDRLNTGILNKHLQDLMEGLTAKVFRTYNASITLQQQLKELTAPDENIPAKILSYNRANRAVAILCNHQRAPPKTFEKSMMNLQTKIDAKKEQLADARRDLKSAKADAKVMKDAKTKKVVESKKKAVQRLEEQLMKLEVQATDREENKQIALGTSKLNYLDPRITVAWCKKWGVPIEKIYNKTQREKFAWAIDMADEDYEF

| GI50 (DU-145 [1]) | GI50 (HCT-116) | GI50 (MDA-MB-435) | GI50 (OVCAR-3) | GI50 (DU-145 [3]) | Activity [4] | GI50 (OVCAR-3; Homo sapiens, OVCAR-3) | SMILES | GI50 (SF-539) | GI50 (HOP-62) | GI50 (SN12C) | GI50 (UACC-62) | MGM [2] | GI50 (SF-539; Homo sapiens, SF-539) |
| --- | --- | --- | --- | --- | --- | --- | --- | --- | --- | --- | --- | --- | --- |
| < 0.01 µM | 0.1 µM | 0.79 µM | 0.35 µM |  |  |  | COc1cc2c3c(n(CCCNCCO)c(=O)c2cc1OC)-c1cc2c(cc1C3=O)OCO2.Cl | 0.04 µM | 0.02 µM | < 0.01 µM | 0.03 µM | 0.11 |  |
|  | 3.86 µM | 3.7 µM |  | 3.5 µM | Weak activity | 5.87 µM | O=C1c2ccccc2-c2c1c1ccccc1c(=O)n2CCCl |  | 3.81 µM | 4.39 µM | 8.08 µM | 4.37 | 2.48 µM |
